HIV Env fusion: inhibitors of HIV Env-mediated cell fusion; inhibition, % at 12.3 µM; HeLa-JRFL Env/CEM21 cell fusion, luciferase; hit rate 1.1% among 360,000;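 active = mean replicate inhibition score of at least 50 and every replicate individually at or above 50; inconclusive = only one of the two criteria met; inactive = mean below 50 and not all replicates reaching 50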;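 also: 0% = plate neutral controls and 100% = maraviroc near 300 nM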
esBAF inh: inhibitors of esBAF chromatin remodeling in mouse ES cells; Bmi1-luciferase knock-in reporter, 24 h; 100% = twice the neutral-well signal; reporter increase, % at 12.5 µM; hit rate 2% among 350,000; AID 602393; in the data active = activation above about 40%; inconclusive = no clear call, values can overlap the other calls;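 also: 0% = median of the plate's neutral control wells and 100% = double that signal; a rise in the Bmi1 reporter signal indicates esBAF inhibition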
Wnt act: Wnt/beta-catenin pathway activation | Wnt/beta-catenin reporter cell assay, activator, plate reader | activation, % at 9.35 µM | hit rate 1.2% among 300,000; in the data active = activation above about 30%, passing the limit was not always enough; inconclusive = no clear call, values can overlap the other calls;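 also: 0% = neutral control wells and 100% = positive control wells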
MITF act: increases MITF-driven TRPM1 promoter luciferase signal. SK-MEL-5 TRPM1-promoter luciferase, 24 h; % of positive control, neutral wells = 0. activation, % at 12.5 µM. hit rate 0.75% among 300,000;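 active = mean activation of at least 80% with every replicate also reaching 80%; inconclusive = mean reaches 80% but some replicate falls short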;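 also: 0% = neutral control wells and 100% = parthenolide positive control wells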
ERAP1 inh: blocks human ERAP1 aminopeptidase activity; Q9NZ08; recombinant ERAP1, Leu-AMC fluorescence, 60 min; inhibition, % at 10.7 µM; hit rate 0.15% among 340,000; AID 652197;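 active = mean replicate inhibition of at least 30%, or all replicates individually reaching that 30% level; inactive = mean below 30% and not every replicate reaching it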;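 also: 0% = neutral control wells and 100% = L-leucinethiol positive control wells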
Target sequence (Q9NZ08 whole entry, looked up): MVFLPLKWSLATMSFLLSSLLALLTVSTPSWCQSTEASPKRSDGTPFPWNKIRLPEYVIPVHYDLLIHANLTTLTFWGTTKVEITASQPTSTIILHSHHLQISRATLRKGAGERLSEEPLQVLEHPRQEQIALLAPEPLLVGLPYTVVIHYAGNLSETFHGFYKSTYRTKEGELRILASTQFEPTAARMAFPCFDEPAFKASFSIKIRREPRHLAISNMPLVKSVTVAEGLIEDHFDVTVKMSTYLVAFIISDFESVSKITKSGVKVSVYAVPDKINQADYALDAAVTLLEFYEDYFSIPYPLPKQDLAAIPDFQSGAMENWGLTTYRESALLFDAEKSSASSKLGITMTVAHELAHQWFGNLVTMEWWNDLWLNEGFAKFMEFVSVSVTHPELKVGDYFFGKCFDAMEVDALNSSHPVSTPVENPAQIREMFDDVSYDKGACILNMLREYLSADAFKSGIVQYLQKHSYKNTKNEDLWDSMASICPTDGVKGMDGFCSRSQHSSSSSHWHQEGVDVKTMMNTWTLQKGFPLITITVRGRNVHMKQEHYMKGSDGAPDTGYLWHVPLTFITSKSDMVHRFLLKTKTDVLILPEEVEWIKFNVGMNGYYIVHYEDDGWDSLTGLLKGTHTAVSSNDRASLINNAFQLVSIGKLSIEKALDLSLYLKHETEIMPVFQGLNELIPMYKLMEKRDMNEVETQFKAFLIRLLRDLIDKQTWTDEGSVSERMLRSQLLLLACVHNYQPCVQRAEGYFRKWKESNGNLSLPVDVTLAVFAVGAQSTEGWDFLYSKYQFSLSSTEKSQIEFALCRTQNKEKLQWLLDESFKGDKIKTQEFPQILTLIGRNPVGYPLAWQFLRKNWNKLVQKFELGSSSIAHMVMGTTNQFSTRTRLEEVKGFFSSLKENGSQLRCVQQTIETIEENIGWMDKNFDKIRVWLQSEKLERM
Cneo AK release: Cryptococcus neoformans lysis via adenylate kinase release; C. neoformans lysis, adenylate kinase release luminescence, 4 h; normalised: neutral wells 0, clomiphene wells 100; lysis activity, % at 15 µM; hit rate 0.2% among 360,000; AID 651654;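 active = mean lysis activity across replicates of at least 80%, whatever share of replicates individually reach that level; inactive = mean lysis activity below 80%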
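Assay system: C. neoformans cells. Amount: yeast cell density of 5 × 10^6 cells/mL. Technique: AK luminescence. Buffer or medium: YPD. Times: static 4 h at 37 °C with compound, 1 h detection. Dosing: single-point compound dose. Read-out: lysis from increased AK signal.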
Numbers without * were called inactive; ? = inconclusive; . = no result given; ! = not active in a repeat; [ ] = remark or other dose. Sampled rows, rich in hits. Any-hit rate of the full collection: about 3.5%.

SMILES | HIV Env fusion | esBAF inh | Wnt act | MITF act | ERAP1 inh | Cneo AK release
CCCN(C)C[C@@H]1Oc2cc(C#Cc3ccc(OC)cc3)ccc2S(=O)(=O)N([C@@H](C)CO)C[C@@H]1C | 12.7[16.7 µM] | -5.2 | . | . | -2.7 | 0.1
C[C@H](CO)N1C[C@H](C)[C@@H](CN(C)Cc2ccccc2)OCCCC[C@H](C)Oc2ccc(NC(=O)Nc3ccccc3)cc2C1=O | 1.6[16.7 µM] | 1.9 | . | . | 0.1 | -0.1
CNC[C@H]1OCCCC[C@H](C)Oc2ccc(NC(=O)CCCN(C)C)cc2C(=O)N([C@H](C)CO)C[C@@H]1C | 4.1 | -2.9 | -0.8 | . | 5.3 | 107.2*!
COCc1cccc(-c2csc(C(O)c3ccccc3)n2)c1 (stereo unspecified) | -15.2 | 53.3* | 7.9 | . | -3.5 | -4.5
CCCN(C)C[C@@H]1Oc2cc(C#CCC3CCCC3)ccc2S(=O)(=O)N([C@@H](C)CO)C[C@@H]1C | -16.3[16.7 µM] | -0.4 | . | . | . | .
COc1ccc(C(=O)NNC(=S)NC(=O)c2cc(-c3ccccc3)nc3ccccc23)cc1 | 40.3 | . | -2.7 | 1.7 | . | -0.8
Cc1cccc(C(P(=O)(c2ccccc2)c2ccccc2)P(=O)(c2ccccc2)c2ccccc2)n1 | 63.8* | . | 0.6 | 7.4 | . | .
O=S(=O)(Nc1nc2ccccc2nc1Nc1cccc(S(=O)(=O)N2CCCCC2)c1)c1ccccc1 | 76.6* | . | -4.0 | -15.5 | 2.2 | -0.5
C[C@@H](CO)NC(=O)c1ccc2c3n(nc2c1)-c1ccccc1CO3 | -110.2 | -47.5 | 8.8 | 5.6 | . | -5.5
C[C@@H](NC(=O)C[C@H]1C=C[C@H](NC(=O)C2CC2)[C@H](CO)O1)c1ccccc1 | -13.7[16.7 µM] | 4.8 | . | . | -0.3 | 49.6
CC1CCc2c(sc3ncn(CCO)c(=O)c23)C1 (stereo unspecified) | -31.5 | 53.0* | 10.6 | 73.9 | 5.1 | -2.7
CCN(C(=O)C=Cc1ccco1)c1ccccc1 | -1.7 | 5.4 | 204.2* | -6.9 | 0.4 | -1.4
[N-]=[N+]=Nc1ccccc1C[C@@]1(C(=O)N2CCOCC2)N=C(c2ccc(OCCCO)cc2)O[C@@H]1c1ccccc1 | -30.1[16.7 µM] | . | . | . | 1.3 | 2.2
CCOC(=O)c1nn(-c2ccc(F)cc2)cc1O | -45.2 | . | 19.8 | 92.2* | 0.8 | .
CCOC1=C2[C@H](c3ccccc3)N(S(=O)(=O)c3ccc(C)cc3)[C@H](C(C)C)[C@H]2C(C#N)(C#N)C(C#N)(C#N)C1 | 107.0* | . | -2.3 | . | . | .
Cc1ccc(C)c(-n2ccnc2SCC(=O)Nc2cccc(S(=O)(=O)NC3=NCCC3)c2)c1 | 13.0 | -0.8 | 47.3* | -7.6 | 0.3 | 0.2
CC(C)Oc1ccc(F)cc1-c1cc(C(=O)Nc2ccccc2)[nH]n1 | . | 6.7 | -3.3 | . | 1.1 | 0.0
C=C1CCN([C@@H](CC(C)C)C(=O)Nc2ccc(OC)cc2)S(=O)(=O)c2ccccc21 | 102.1* | 0.4 | -3.3 | 0.4 | 1.6 | 2.6
O=C(/C=C/C(=O)N1CCc2ccccc2C1)N1CCc2ccccc2C1 | -10.7 | . | 0.0 | 9.5 | -0.6 | .
COc1cc(CNc2ccc(O)cc2)cc(Br)c1OCc1ccccc1F | . | . | . | -10.8 | . | -0.5
CCOc1ccc(C(=O)Nc2ccc3[nH]ncc3c2)cc1 | -55.6 | -37.4 | 54.6* | 55.5 | 3.7 | -8.7
COCC#Cc1cnc2c(c1)C(=O)N([C@@H](C)CO)C[C@@H](C)[C@@H](CN(C)C(=O)C1CC1)O2 | -16.8[16.7 µM] | . | . | . | 1.7 | 86.6*
O=C(c1ccc(F)cc1)c1ccc(N2CCCCC2)cc1 | -56.6 | 35.8 | 39.8* | 103.0* | -0.1 | -12.5
COc1ccc(C(=O)CNc2cccc(F)c2)cc1 | -1.5 | 63.3* | 18.6 | 71.7 | 1.3 | -15.6
CN(C)C(=O)C[C@H]1CC[C@@H]2[C@H](COC[C@H](O)CN2CC2CCCCC2)O1 | 5.7[16.7 µM] | -3.6 | . | . | -0.8 | -1.7
SMILES | HIV Env fusion | esBAF inh | Wnt act | MITF act | ERAP1 inh | Cneo AK release
C[C@@H]1CCCCO[C@@H](CN(C)C(=O)Cc2ccccc2)[C@@H](C)CN([C@@H](C)CO)C(=O)c2cc(NC(=O)CCCN(C)C)ccc2O1 | 13.0[16.7 µM] | 0.3 | . | . | -4.3 | -3.7
CN1CCN(C(=O)C[C@@H]2CC[C@H]3[C@@H](COC[C@H](O)CN3Cc3cccc(Cl)c3)O2)CC1 | . | -6.8 | . | . | -0.7 | -0.2
NC(CCc1ccccc1)c1csc(NC(=O)Nc2cccc(C(F)(F)F)c2)n1 (stereo unspecified) | 55.2* | -7.0 | -9.6 | . | -2.4 | -0.5
CCCNC(=O)Nc1ccc2c(c1)C(=O)N(C)C[C@H](OC)[C@H](C)CN(CCC(F)(F)F)[C@H](C)CO2 | . | -1.1 | . | . | . | .
C[C@H](NC(=O)C[C@H]1C[C@H]2c3cc(NC(=O)C4CCC4)ccc3O[C@H]2[C@@H](CO)O1)c1ccccc1 | . | 1.4 | . | . | -0.4 | -2.7
COc1ccccc1CNC(=O)C[C@@H]1CC[C@@H]2[C@H](COC[C@@H](O)CN2Cc2ccccc2)O1 | . | -2.6 | . | . | -0.7 | 109.3*
C[C@@H]1CN([C@H](C)CO)C(=O)Cc2cc(NS(=O)(=O)c3ccc(Cl)cc3)ccc2O[C@H]1CN(C)C(=O)Nc1ccc2c(c1)OCO2 | -33.0[16.7 µM] | 4.2 | . | . | . | .
O=C(NCCNC(=O)c1cc(OCC(F)(F)F)ccc1OCC(F)(F)F)Nc1cccc(C(F)(F)F)c1 | 84.1* | -1.1 | . | -7.0 | . | 0.7
N#C/C(=C\c1cccs1)C(=O)NCC1CCCO1 (stereo unspecified) | -13.4 | 17.8 | 38.9* | . | . | .
Cc1ccc(C(C(=O)NC2CCCCC2)N(C(=O)CCCC(=O)Nc2ccccn2)c2ccc3c(c2)OCCO3)cc1 (stereo unspecified) | -16.9 | . | 0.2 | 2.6 | . | .
Cc1nnc(NC(=O)c2cccc(F)c2)s1 | . | 13.2 | . | 6.2 | . | 5.8
Cc1c(C(=O)OC2CCCC2)[nH]c2c1C(=O)CC(c1ccco1)C2 (stereo unspecified) | -411.4 | -35.4 | -21.4 | -23.6 | . | -0.9
CC1CCCC(C)N1C(=O)CSc1nnc(-c2cccs2)o1 (stereo unspecified) | -73.2 | 45.8* | . | 54.5 | -2.2 | -0.3
O=C(NCc1cccs1)C(Cc1ccccc1)NS(=O)(=O)c1cccs1 (stereo unspecified) | 55.5* | 6.8 | . | . | . | -3.5
COc1ccc(N=Cc2nc(-c3ccco3)oc2O)cc1 | . | 63.1* | . | 98.7* | . | -2.8
COCCNC(=O)[C@H]1[C@H](CO)[C@H]2Cn3c(ccc(-c4ccccc4)c3=O)[C@@H]1N2C(=O)NC(C)C | . | 1.7 | . | . | -0.8 | -4.7
CO[C@H]1CN(C)C(=O)c2cc(NC(=O)Nc3ccccc3F)ccc2OC[C@@H](C)N(CC2CC2)C[C@H]1C | . | -4.3 | . | . | -0.1 | 5.9
c1ccc(CSc2nnc(-c3cccs3)o2)cc1 | . | 47.4* | . | 134.5* | . | -3.4
COc1ccc(C2=Nn3c(nnc3-c3ccncc3)SC2)cc1 | 96.2* | -0.1 | . | . | . | 1.2
CCc1sc(C(=O)Nc2nc(-c3ccccn3)cs2)cc1C | . | . | . | -16.2 | . | -0.4
CCCNC(=O)C[C@H]1CC[C@H]2[C@@H](COC[C@@H](O)CN2C(=O)CC)O1 | . | -2.1 | . | . | -2.5 | 1.0
Cc1cc(NC(=S)NC(=O)C2CC2)ccc1Br | -30.2 | 63.9* | ? | 31.8 | . | 5.3
O=c1ccn(Cc2ccccc2)c2ccccc12 | -156.1 | 1.7 | -2.2 | 2.1 | -1.2 | 0.4

Bioassay records as filed in PubChem.
